Measurements from ChEMBL document CHEMBL2163332 (J Med Chem, 2012).
Active and inactive are the calls of the source. The calls are words filed in the database; no cut-off is given here.

Key:
[1] = Half life in mouse brain homogenates; assay type: ADME, tissue-based; conditions: brain homogenate
How it was run: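 Peptide incubated at 37 °C in twice-washed 15% mouse brain membrane homogenate, final protein 2.1 mg/mL in 50 mM Tris, pH 7.4. Aliquots centrifuged 13000g, 15 min, 4 °C, filtered 0.22 μm and analysed by C18 RP-HPLC (acetonitrile/water, 0.05% TFA). Half-life from pseudo-first-order disappearance kinetics; at least three experiments.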

[2] = target: Delta-type opioid receptor (Mus musculus, UniProt P32300); experiment: Agonist activity at delta opioid receptor in Kunming mouse vas deferens assessed as inhibition of electrically-stimulated muscle contraction; assay type: functional, tissue-based
Mu-type opioid receptor [3] = target: T1, Mu-type opioid receptor (Homo sapiens, UniProt P35372); experiment: Agonist activity at mu opioid receptor expressed in HEK293 cells assessed as inhibition of forskolin-induced cAMP accumulation after 30 mins by liquid scintillation counter relative to control; assay type: functional, cell-based
How it was run: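 MOR-expressing HEK293 cells seeded at 80% confluence the day before, washed with serum-free medium, preincubated 10 min at 37 °C with 1 mM IBMX, then peptide (5 × 10−11 to 5 × 10−5 M) with 50 μM forskolin added for 30 min at 37 °C. Lysis in 0.2 N HCl, neutralisation, cAMP measured by competition with [3H]cAMP for PKA (≥2 h, 4 °C) and charcoal separation; scintillation counting.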

Mus musculus [4] = experiment: Antinociceptive activity in naloxone treated Kunming mouse assessed as inhibition of heat-induced tail flick at 20 nmol/kg, icv after 10 mins post naloxone treatment; assay type: functional, organism-based
How it was run: (§1)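 Male Kunming mice (18−22 g), peptide or saline given icv; tail immersed in 50 ± 0.2 °C water and withdrawal latency recorded; only mice with baseline latency about 3−5 s used. Readings at 5, 10, 15, 20, 30, 40, 50 and 60 min post-injection; 10−15 mice per group. Naloxone 2 mg/kg ip 10 min before icv dosing for antagonism. ED50 with 95% confidence limits by graded dose−response.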

Mu-type opioid receptor [5] = target: T1, Mu-type opioid receptor; experiment: Agonist activity at mu opioid receptor expressed in HEK293 cells assessed as inhibition of forskolin-induced cAMP accumulation after 30 mins by liquid scintillation counter; assay type: functional, cell-based
Mus musculus [6] = experiment: Antinociceptive activity in Kunming mouse assessed as inhibition of heat-induced tail flick at 0.67 to 20 nmol/kg, icv; assay type: functional, organism-based; conditions: TDE = time-dependent effect; how it was run: as §1
[7] = target: Delta-type opioid receptor (Mus musculus) (UniProt P32300); experiment: Agonist activity at delta opioid receptor in Kunming mouse vas deferens assessed as inhibition of electrically-stimulated muscle contraction in presence of delta opioid receptor antagonist naltrindole; assay type: functional, tissue-based
Mu-type opioid receptor [8] = target: T1, Mu-type opioid receptor; experiment: Displacement of [3H]DAMGO from FLAG-tagged mu opioid receptor expressed in HEK293 cells after 60 mins by liquid scintillation counter; assay type: cell-based
Mu-type opioid receptor [9] = target: T1, Mu-type opioid receptor; experiment: Agonist activity at human FLAG-tagged mu opioid receptor expressed in HEK293 cells assessed as induction of ERK1/2 phosphorylation at 1 pM after 10 mins by Western blot analysis; assay type: functional, cell-based
How it was run: (§2)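 Stable HEK293 line with FLAG-tagged MOR, in 12-well plates and serum-starved 16 h, then exposed to peptide at various concentrations for 10 min at 37 °C. Lysis in RIPA with 10 μM PMSF and phosphatase inhibitors. 20 μg protein run on 10% SDS-PAGE, blotted to PVDF and probed for phospho-ERK1/2 (Thr202/Tyr204) and total ERK1/2 (1:1000), ECL detection; at least three independent experiments.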

Mu-type opioid receptor [10] = target: T1, Mu-type opioid receptor; experiment: Agonist activity at human FLAG-tagged mu opioid receptor expressed in HEK293 cells assessed as induction of ERK1/2 phosphorylation at 10 nM after 10 mins by Western blot analysis; assay type: functional, cell-based; how it was run: as §2
Mu-type opioid receptor [11] = target: T1, Mu-type opioid receptor; experiment: Agonist activity at human FLAG-tagged mu opioid receptor expressed in HEK293 cells assessed as induction of ERK1/2 phosphorylation after 10 mins by Western blot analysis; assay type: functional, cell-based; how it was run: as §2
[12] = Selectivity ratio of Ki for Myc-tagged delta opioid receptor to Ki for FLAG-tagged mu opioid receptor
Mu-type opioid receptor [13] = target: Mu-type opioid receptor (Cavia porcellus, UniProt P97266); experiment: Agonist activity at mu opioid receptor in guinea pig ileum assessed as inhibition of electrically-stimulated muscle contraction; assay type: functional, tissue-based
Mus musculus [14] = experiment: Antinociceptive activity in icv dosed Kunming mouse assessed as inhibition of heat-induced tail flick after 5 to 60 mins; assay type: functional; conditions: for ED50: central; how it was run: as §1
[15] = target: Delta-type opioid receptor (Homo sapiens, UniProt P41143); experiment: Displacement of [3H]DPDPE from Myc-tagged delta opioid receptor expressed in HEK293 cells after 60 mins by liquid scintillation counter; assay type: cell-based
Delta-type opioid receptor (Homo sapiens, UniProt P41143), sequence (P41143 whole entry): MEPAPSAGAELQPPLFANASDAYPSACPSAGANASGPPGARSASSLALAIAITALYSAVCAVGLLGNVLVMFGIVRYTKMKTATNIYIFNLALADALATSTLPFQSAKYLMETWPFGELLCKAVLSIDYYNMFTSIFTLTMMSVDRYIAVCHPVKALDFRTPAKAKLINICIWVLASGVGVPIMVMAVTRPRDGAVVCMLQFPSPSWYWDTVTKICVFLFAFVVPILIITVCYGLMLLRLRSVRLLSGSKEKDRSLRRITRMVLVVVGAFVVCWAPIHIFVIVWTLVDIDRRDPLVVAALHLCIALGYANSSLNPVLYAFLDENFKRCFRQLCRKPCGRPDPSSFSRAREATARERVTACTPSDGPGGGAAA

Delta-type opioid receptor (Mus musculus, UniProt P32300), sequence (P32300 whole entry): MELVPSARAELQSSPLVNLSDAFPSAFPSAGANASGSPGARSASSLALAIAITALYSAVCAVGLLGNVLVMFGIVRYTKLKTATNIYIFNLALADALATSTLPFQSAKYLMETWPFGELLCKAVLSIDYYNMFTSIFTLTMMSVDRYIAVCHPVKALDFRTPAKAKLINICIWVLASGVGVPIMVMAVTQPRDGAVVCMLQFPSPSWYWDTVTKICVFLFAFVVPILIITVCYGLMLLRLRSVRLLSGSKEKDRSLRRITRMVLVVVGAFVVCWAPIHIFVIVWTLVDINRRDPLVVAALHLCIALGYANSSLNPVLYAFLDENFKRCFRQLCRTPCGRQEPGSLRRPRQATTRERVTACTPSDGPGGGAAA
Delta-type opioid receptor (Mus musculus), sequence (P32300 whole entry): as above
Mu-type opioid receptor (Cavia porcellus, UniProt P97266), sequence (P97266 whole entry): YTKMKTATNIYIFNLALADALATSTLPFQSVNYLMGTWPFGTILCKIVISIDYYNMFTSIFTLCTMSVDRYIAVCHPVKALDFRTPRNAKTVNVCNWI
T1 sequence (P35372 whole entry): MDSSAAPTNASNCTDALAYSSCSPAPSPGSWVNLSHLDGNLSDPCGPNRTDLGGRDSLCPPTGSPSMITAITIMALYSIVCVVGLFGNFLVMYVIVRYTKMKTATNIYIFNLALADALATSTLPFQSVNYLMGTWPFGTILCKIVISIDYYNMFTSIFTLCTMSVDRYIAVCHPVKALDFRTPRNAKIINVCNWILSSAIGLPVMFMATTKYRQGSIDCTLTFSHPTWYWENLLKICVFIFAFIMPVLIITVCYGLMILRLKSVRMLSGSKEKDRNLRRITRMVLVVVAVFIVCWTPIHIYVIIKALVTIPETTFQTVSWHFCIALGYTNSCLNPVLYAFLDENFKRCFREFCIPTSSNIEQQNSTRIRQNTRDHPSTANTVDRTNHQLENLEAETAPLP

C=C(C(N)=O)[C@@H](NC(=O)[C@H](Cc1c[nH]c2ccccc12)NC(=O)[C@@H]1CCCN1C(=O)[C@@H](N)Cc1ccc(O)cc1)c1ccoc1
half-life [1]: 88.3 min
IC50 [2]: 10.2 nM
Emax (Mu-type opioid receptor [3]): 98.7%
inhibition (Mus musculus [4]): inactive
EC50 (Mu-type opioid receptor [5]): 0.0342 nM
inhibition (Mu-type opioid receptor [5]): Dose-dependent effect
inhibition (Mus musculus [6]): tde
inhibition [7]: inactive
Ki (Mu-type opioid receptor [8]): 0.274 nM
Activity (Mu-type opioid receptor [9]): Active
Activity (Mu-type opioid receptor [10]): Active
Activity (Mu-type opioid receptor [11]): Dose-dependent effect
Ratio Ki [12]: 186000
IC50 (Mu-type opioid receptor [13]): 3.94 nM
inhibition (Mus musculus [14]): Dose-dependent effect
ED50 (Mus musculus [14]): 0.00155 µmol/kg
Ki [15]: 50.9 µM

C=C(C(N)=O)[C@@H](NC(=O)[C@H](Cc1c[nH]c2ccccc12)NC(=O)[C@@H]1CCCN1C(=O)[C@@H](N)Cc1ccc(O)cc1)c1cccc2ccccc12
IC50 [2]: 84.4 nM
Emax (Mu-type opioid receptor [3]): 71%
EC50 (Mu-type opioid receptor [5]): 72.3 nM
inhibition (Mu-type opioid receptor [5]): Dose-dependent effect
inhibition [7]: inactive
Ki (Mu-type opioid receptor [8]): 26 nM
Ratio Ki [12]: 3260
IC50 (Mu-type opioid receptor [13]): 33.9 nM
Ki [15]: 84.7 µM

C=C(C(N)=O)[C@@H](NC(=O)[C@H](Cc1c[nH]c2ccccc12)NC(=O)[C@@H]1CCCN1C(=O)[C@@H](N)Cc1ccc(O)cc1)c1ccc2c(c1)OCO2
IC50 [2]: 432 nM
Emax (Mu-type opioid receptor [3]): 83.9%
EC50 (Mu-type opioid receptor [5]): 10.7 nM
inhibition (Mu-type opioid receptor [5]): Dose-dependent effect
inhibition [7]: inactive
Ki (Mu-type opioid receptor [8]): 7.73 nM
Ratio Ki [12]: 2420
IC50 (Mu-type opioid receptor [13]): 14.3 nM
Ki [15]: 18.7 µM

C=C(C(N)=O)[C@@H](NC(=O)C(=C)[C@@H](NC(=O)[C@@H]1CCCN1C(=O)[C@@H](N)Cc1ccc(O)cc1)c1ccccc1)c1ccccc1
IC50 [2]: 166 nM
Emax (Mu-type opioid receptor [3]): 60.3%
EC50 (Mu-type opioid receptor [5]): 45.1 nM
inhibition (Mu-type opioid receptor [5]): Dose-dependent effect
inhibition [7]: inactive
Ki (Mu-type opioid receptor [8]): 15.7 nM
Ratio Ki [12]: 699
IC50 (Mu-type opioid receptor [13]): 38.1 nM
inhibition (Mus musculus [14]): Dose-dependent effect
Ki [15]: 11 µM

NC(=O)[C@H](Cc1ccccc1)NC(=O)[C@H](Cc1ccccc1)NC(=O)[C@@H]1CCCN1C(=O)[C@@H](N)Cc1ccc(O)cc1
Emax (Mu-type opioid receptor [3]): 82.8%
inhibition [7]: inactive

C=C(C(N)=O)[C@@H](NC(=O)[C@H](Cc1c[nH]c2ccccc12)NC(=O)[C@@H]1CCCN1C(=O)[C@@H](N)Cc1ccc(O)cc1)c1ccccc1Cl
IC50 [2]: 365 nM
Emax (Mu-type opioid receptor [3]): 82.6%
EC50 (Mu-type opioid receptor [5]): 0.84 nM
inhibition (Mu-type opioid receptor [5]): Dose-dependent effect
inhibition [7]: inactive
Ki (Mu-type opioid receptor [8]): 5.48 nM
Ratio Ki [12]: 2720
IC50 (Mu-type opioid receptor [13]): 16.6 nM
Ki [15]: 14.9 µM

NC(=O)[C@H](Cc1ccccc1)NC(=O)[C@H](Cc1c[nH]c2ccccc12)NC(=O)[C@@H]1CCCN1C(=O)[C@@H](N)Cc1ccc(O)cc1
inhibition [7]: inactive

C=C(C(N)=O)[C@@H](NC(=O)[C@H](Cc1c[nH]c2ccccc12)NC(=O)[C@@H]1CCCN1C(=O)[C@@H](N)Cc1ccc(O)cc1)c1ccc(F)cc1
IC50 [2]: 130 nM
Emax (Mu-type opioid receptor [3]): 81.5%
EC50 (Mu-type opioid receptor [5]): 7.35 nM
inhibition (Mu-type opioid receptor [5]): Dose-dependent effect
inhibition [7]: inactive
Ki (Mu-type opioid receptor [8]): 13.7 nM
Ratio Ki [12]: 1240
IC50 (Mu-type opioid receptor [13]): 31.5 nM
inhibition (Mus musculus [14]): Dose-dependent effect
Ki [15]: 17 µM

C=C(C(=O)N[C@@H](Cc1ccccc1)C(N)=O)[C@@H](NC(=O)[C@@H]1CCCN1C(=O)[C@@H](N)Cc1ccc(O)cc1)c1ccccc1
IC50 [2]: > 10000 nM
Emax (Mu-type opioid receptor [3]): 70.8%
EC50 (Mu-type opioid receptor [5]): 36.5 nM
inhibition (Mu-type opioid receptor [5]): Dose-dependent effect
inhibition [7]: inactive
Ki (Mu-type opioid receptor [8]): 103 nM
Ratio Ki [12]: 576
IC50 (Mu-type opioid receptor [13]): 20.9 nM
inhibition (Mus musculus [14]): Dose-dependent effect
Ki [15]: 59.3 µM

C=C(C(N)=O)[C@@H](NC(=O)[C@H](Cc1c[nH]c2ccccc12)NC(=O)[C@@H]1CCCN1C(=O)[C@@H](N)Cc1ccc(O)cc1)c1ccc2ccccc2c1
IC50 [2]: 141 nM
Emax (Mu-type opioid receptor [3]): 67.5%
EC50 (Mu-type opioid receptor [5]): 70.3 nM
inhibition (Mu-type opioid receptor [5]): Dose-dependent effect
inhibition [7]: inactive
Ki (Mu-type opioid receptor [8]): 27.4 nM
Ratio Ki [12]: 3100
IC50 (Mu-type opioid receptor [13]): 18.2 nM
Ki [15]: 84.9 µM

C=C(C(N)=O)[C@@H](NC(=O)[C@H](Cc1c[nH]c2ccccc12)NC(=O)[C@@H]1CCCN1C(=O)[C@@H](N)Cc1ccc(O)cc1)c1ccc(Cl)cc1
IC50 [2]: 36.7 nM
Emax (Mu-type opioid receptor [3]): 85.6%
EC50 (Mu-type opioid receptor [5]): 12 nM
inhibition (Mu-type opioid receptor [5]): Dose-dependent effect
inhibition [7]: inactive
Ki (Mu-type opioid receptor [8]): 7.12 nM
Ratio Ki [12]: 1520
IC50 (Mu-type opioid receptor [13]): 15.3 nM
inhibition (Mus musculus [14]): Dose-dependent effect
Ki [15]: 10.8 µM

C=C(C(N)=O)[C@@H](NC(=O)[C@H](Cc1c[nH]c2ccccc12)NC(=O)[C@@H]1CCCN1C(=O)[C@@H](N)Cc1ccc(O)cc1)c1cccc(Cl)c1
half-life [1]: 89.9 min
IC50 [2]: 69.4 nM
Emax (Mu-type opioid receptor [3]): 92.5%
inhibition (Mus musculus [4]): inactive
EC50 (Mu-type opioid receptor [5]): 0.72 nM
inhibition (Mu-type opioid receptor [5]): Dose-dependent effect
inhibition (Mus musculus [6]): tde
inhibition [7]: inactive
Ki (Mu-type opioid receptor [8]): 3.49 nM
Ratio Ki [12]: 1670
IC50 (Mu-type opioid receptor [13]): 7.66 nM
inhibition (Mus musculus [14]): Dose-dependent effect
ED50 (Mus musculus [14]): 0.00928 µmol/kg
Ki [15]: 5.82 µM

C=C(C(N)=O)[C@@H](NC(=O)[C@H](Cc1c[nH]c2ccccc12)NC(=O)[C@@H]1CCCN1C(=O)[C@@H](N)Cc1ccc(O)cc1)c1ccc(OC)cc1
IC50 [2]: 299 nM
Emax (Mu-type opioid receptor [3]): 85.6%
EC50 (Mu-type opioid receptor [5]): 10.9 nM
inhibition (Mu-type opioid receptor [5]): Dose-dependent effect
inhibition [7]: inactive
Ki (Mu-type opioid receptor [8]): 4.83 nM
Ratio Ki [12]: 2110
IC50 (Mu-type opioid receptor [13]): 84.2 nM
Ki [15]: 10.2 µM
